Measured values published in ChEMBL document CHEMBL1130071, “Pyrrolomorphinans as delta opioid receptor antagonists. The role of steric hindrance in conferring selectivity” (J Med Chem, 1997).

Experiments:
[1] = target: Mu-type opioid receptor (Cavia porcellus) (UniProt P97266); assay: Agonist activity against guinea pig ileum Opioid receptor mu 1; format: functional, tissue-based
Outline: (§1)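 Agonist activity in MVD or GPI preparations; ligands that were not full agonists tested at 1 µM, activity expressed as percent of maximal response.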

[2] = target: Kappa-type opioid receptor (Mus musculus, UniProt P33534); assay: Binding affinity against Opioid receptor kappa 1 binding in ICR mouse brain membranes using the radioligand [3H]U-69593; format: cell membranes, Membrane
Outline: (§2)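 Competition binding on ICR mouse brain membranes using selective radioligands: [3H]naltrindole (δ), [3H]DAMGO (μ), [3H]U69593 (κ). Ki reported as mean ± SEM of at least three determinations.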

[3] = target: Delta-type opioid receptor (Mus musculus) (UniProt P32300); assay: Activity against Opioid receptor delta 1 on electrically stimulated mouse vas deferens using DADLE as agonist; format: functional, tissue-based
Outline: (§3)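 Antagonist test in electrically stimulated smooth muscle, DADLE in MVD, morphine or ethylketazocine in GPI: ligand (100 nM) preincubated with the preparation 15 min before agonist testing. IC50 ratio = agonist IC50 with test compound / control IC50 in same preparation; Ke = [antagonist]/(IC50 ratio − 1).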

[4] = target: Delta-type opioid receptor (Mus musculus, UniProt P32300); assay: Binding affinity against Opioid receptor delta 1 receptor binding in ICR mouse brain membranes using the radioligand [3H]naltrindole; format: cell membranes, Membrane; outline: as §2
Mu-type opioid receptor = Mu-type opioid receptor (Mus musculus, UniProt P42866); assay: Binding affinity against Opioid receptor mu 1 binding in ICR mouse brain membranes using the radioligand [3H][Ala2,Glyol5]enkephalin; format: cell membranes, Membrane; outline: as §2
[5] = target: Kappa-type opioid receptor (Homo sapiens) (UniProt P41145); assay: Selectivity ratio measured as the delta IC50 to that of kappa IC50 values.; format: functional
[6] = target: Delta-type opioid receptor (Homo sapiens) (UniProt P41143); assay: Selectivity ratio measured as the kappa Ki to that of delta Ki values.
Outline: (§4)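 Ki selectivity ratio = Ki at κ or μ (ICR mouse brain membranes, [3H]U69593 or [3H]DAMGO) divided by Ki at δ ([3H]naltrindole competition).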

[7] = target: Delta-type opioid receptor (Homo sapiens) (UniProt P41143); assay: Selectivity ratio measured as the mu Ki to that of delta Ki values.; outline: as §4
[8] = target: Mu-type opioid receptor (Homo sapiens) (UniProt P35372); assay: Selectivity ratio measured as the delta IC50 to that of mu IC50 values.; format: functional
[9] = target: Delta-type opioid receptor (Mus musculus) (UniProt P32300); assay: Agonist activity in mouse vas deferens assay relative to DADLE; format: functional, tissue-based; outline: as §1
[10] = target: Kappa-type opioid receptor (Cavia porcellus) (UniProt P41144); assay: Agonist activity against guinea pig ileum kappa receptor relative to ethylketazocine; format: functional, tissue-based; outline: as §1
[11] = target: Kappa-type opioid receptor (Cavia porcellus) (UniProt P41144); assay: Activity against Opioid receptor kappa 1 on electrically stimulated guinea pig ileum using ethylketazocine as the standard agonist.; format: functional, tissue-based; outline: as §3
[12] = target: Mu-type opioid receptor (Cavia porcellus) (UniProt P97266); assay: Activity against mu receptor on electrically stimulated guinea pig ileum using morphine as the standard agonist (Opioid receptor mu 1); format: functional, tissue-based; outline: as §3
[13] = target: Mu-type opioid receptor (Cavia porcellus) (UniProt P97266); assay: Agonist guinea pig ileum (Opioid receptor mu 1); format: functional, tissue-based; outline: as §1
[14] = target: Mu-type opioid receptor (Cavia porcellus) (UniProt P97266); assay: Agonist guinea pig ileum; format: functional, tissue-based; outline: as §1

Chain of Mu-type opioid receptor (Homo sapiens) (P35372 whole entry): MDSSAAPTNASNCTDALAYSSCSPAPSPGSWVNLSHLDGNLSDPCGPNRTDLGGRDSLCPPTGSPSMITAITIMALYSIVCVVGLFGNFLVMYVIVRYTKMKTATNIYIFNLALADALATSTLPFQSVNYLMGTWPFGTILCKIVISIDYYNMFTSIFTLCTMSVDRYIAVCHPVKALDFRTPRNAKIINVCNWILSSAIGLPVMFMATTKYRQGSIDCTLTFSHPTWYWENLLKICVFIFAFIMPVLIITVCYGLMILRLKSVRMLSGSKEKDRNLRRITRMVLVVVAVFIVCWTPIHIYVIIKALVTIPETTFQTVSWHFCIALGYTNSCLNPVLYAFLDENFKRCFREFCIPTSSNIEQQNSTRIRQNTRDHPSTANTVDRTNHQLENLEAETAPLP
Chain of Delta-type opioid receptor (Homo sapiens) (P41143 whole entry): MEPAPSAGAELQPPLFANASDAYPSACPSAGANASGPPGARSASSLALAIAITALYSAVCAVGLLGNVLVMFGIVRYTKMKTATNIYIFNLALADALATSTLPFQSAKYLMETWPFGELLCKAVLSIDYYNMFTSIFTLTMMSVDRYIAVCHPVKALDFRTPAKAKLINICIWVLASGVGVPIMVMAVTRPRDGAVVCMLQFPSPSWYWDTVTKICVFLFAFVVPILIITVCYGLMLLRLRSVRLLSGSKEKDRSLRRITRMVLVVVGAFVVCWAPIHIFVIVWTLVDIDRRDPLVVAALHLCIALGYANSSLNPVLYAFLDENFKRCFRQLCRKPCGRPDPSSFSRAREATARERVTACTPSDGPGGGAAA
Chain of Kappa-type opioid receptor (P33534 whole entry): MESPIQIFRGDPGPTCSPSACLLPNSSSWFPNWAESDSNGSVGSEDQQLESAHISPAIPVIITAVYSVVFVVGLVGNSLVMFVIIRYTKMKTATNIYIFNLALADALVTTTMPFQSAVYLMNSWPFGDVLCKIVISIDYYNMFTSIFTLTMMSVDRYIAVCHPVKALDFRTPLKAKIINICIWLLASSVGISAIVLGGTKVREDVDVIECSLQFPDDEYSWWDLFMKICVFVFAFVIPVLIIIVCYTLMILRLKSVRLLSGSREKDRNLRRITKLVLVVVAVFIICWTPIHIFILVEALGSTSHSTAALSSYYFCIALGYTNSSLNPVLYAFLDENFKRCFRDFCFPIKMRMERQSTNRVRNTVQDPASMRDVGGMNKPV
Chain of Kappa-type opioid receptor (Cavia porcellus) (P41144 whole entry): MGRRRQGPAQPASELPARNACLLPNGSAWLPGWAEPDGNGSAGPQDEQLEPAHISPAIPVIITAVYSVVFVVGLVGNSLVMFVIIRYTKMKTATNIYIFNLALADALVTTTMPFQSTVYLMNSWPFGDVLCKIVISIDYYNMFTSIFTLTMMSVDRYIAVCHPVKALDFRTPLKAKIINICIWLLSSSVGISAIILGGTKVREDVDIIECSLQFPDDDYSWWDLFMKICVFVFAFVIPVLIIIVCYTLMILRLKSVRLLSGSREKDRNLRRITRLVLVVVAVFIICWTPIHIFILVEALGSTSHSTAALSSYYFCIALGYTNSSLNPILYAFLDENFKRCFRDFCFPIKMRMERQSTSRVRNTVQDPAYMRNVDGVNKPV
Chain of Mu-type opioid receptor (Cavia porcellus) (P97266 whole entry): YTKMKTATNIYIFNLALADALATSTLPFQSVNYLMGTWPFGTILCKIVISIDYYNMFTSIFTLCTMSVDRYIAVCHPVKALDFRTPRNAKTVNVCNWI
Chain of Kappa-type opioid receptor (Homo sapiens) (P41145 whole entry): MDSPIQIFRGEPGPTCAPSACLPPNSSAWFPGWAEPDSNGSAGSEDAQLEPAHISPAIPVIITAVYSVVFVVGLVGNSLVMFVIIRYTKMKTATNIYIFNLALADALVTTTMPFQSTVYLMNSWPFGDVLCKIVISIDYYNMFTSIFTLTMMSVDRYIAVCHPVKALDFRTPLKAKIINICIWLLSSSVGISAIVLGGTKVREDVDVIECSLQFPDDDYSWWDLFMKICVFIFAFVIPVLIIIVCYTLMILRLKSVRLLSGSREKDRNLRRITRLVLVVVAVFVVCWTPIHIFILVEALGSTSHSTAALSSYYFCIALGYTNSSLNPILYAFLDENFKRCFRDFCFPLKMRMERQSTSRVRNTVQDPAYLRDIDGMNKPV
Chain of Delta-type opioid receptor (P32300 whole entry): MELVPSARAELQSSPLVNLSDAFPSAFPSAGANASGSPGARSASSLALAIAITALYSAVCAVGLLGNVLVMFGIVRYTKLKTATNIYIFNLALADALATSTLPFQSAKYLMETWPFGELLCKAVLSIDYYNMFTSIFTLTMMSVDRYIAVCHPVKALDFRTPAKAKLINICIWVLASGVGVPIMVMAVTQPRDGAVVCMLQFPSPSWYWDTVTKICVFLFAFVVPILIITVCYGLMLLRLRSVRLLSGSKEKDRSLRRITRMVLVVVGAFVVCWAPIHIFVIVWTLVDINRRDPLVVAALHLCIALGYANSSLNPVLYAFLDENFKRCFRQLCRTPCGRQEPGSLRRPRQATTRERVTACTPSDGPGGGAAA
Chain of Delta-type opioid receptor (Mus musculus) (P32300 whole entry): as above
Chain of Mu-type opioid receptor (P42866 whole entry): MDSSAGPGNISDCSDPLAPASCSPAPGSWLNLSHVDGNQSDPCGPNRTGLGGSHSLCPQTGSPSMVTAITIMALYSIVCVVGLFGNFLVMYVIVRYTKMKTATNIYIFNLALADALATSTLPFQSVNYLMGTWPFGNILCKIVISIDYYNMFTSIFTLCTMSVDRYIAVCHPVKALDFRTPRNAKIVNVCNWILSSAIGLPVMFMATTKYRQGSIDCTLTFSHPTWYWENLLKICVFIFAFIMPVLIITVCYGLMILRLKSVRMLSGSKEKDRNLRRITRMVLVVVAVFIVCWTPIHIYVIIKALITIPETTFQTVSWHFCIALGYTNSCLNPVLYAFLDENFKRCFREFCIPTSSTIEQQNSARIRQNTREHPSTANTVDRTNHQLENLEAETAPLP

SMILES | IC50 ratio [1] | Ki [2] | Ke [3] | Ki [4] | Ki (Mu-type opioid receptor) | Selectivity ratio [5] | Selectivity ratio [6] | Selectivity ratio [7] | Selectivity ratio [8] | IC50 ratio [9] | IC50 ratio [10] | Ke [11] | Ke [12] | IC50 ratio [13] | IC50 ratio [14]
CCCCc1c(C)[nH]c2c1C[C@@]1(O)C3Cc4ccc(O)c5c4C1(CCN3CC1CC1)[C@H]2O5 (stereo not given in full) | 2.1 | 39 nM | 6.7 nM | 12 nM | 57 nM | 17 | 3.3 | 4.8 | 8 | 16.8 | 0.95 | – | – | – | –
CCCCc1c(CC(C)C)[nH]c2c1C[C@@]1(O)C3Cc4ccc(O)c5c4C1(CCN3CC1CC1)[C@H]2O5 (stereo not given in full) | 0.76 | – | 11.4 nM | – | – | 10 | – | – | 10 | 9.8 | 0.99 | – | – | – | –
Oc1ccc2c3c1O[C@H]1c4[nH]cc(-c5ccccc5)c4C[C@@]4(O)C(C2)N(CC2CC2)CCC314 (stereo not given in full) | 2.3 | 45 nM | – | 2.7 nM | 21 nM | 0.7 | 16.7 | 7.8 | 0.7 | 1.5 | 2.1 | – | – | – | –
Cc1c(CC(C)C)[nH]c2c1C[C@@]1(O)C3Cc4ccc(O)c5c4C1(CCN3CC1CC1)[C@H]2O5 (stereo not given in full) | 380 | – | 3.3 nM | – | – | – | – | – | – | 32 | 380 | – | – | – | –
Cn1c2c(c3c1[C@@H]1Oc4c(O)ccc5c4C14CCN(CC1CC1)C(C5)[C@]4(O)C3)CCCC2 (stereo not given in full) | – | – | – | – | – | – | – | – | – | – | – | 254 nM | 158 nM | – | –
CC(C)Cc1[nH]c2c(c1-c1ccccc1)C[C@@]1(O)C3Cc4ccc(O)c5c4C1(CCN3CC1CC1)[C@H]2O5 (stereo not given in full) | 4.1 | – | – | – | – | 0.2 | – | – | 0.2 | 0.76 | 1.3 | – | – | – | –
Cc1[nH]c2c(c1C)C[C@@]1(O)C3Cc4ccc(O)c5c4C1(CCN3CC1CC1)[C@H]2O5 (stereo not given in full) | 1.5 | 22 nM | 14.8 nM | 0.41 nM | 39 nM | 7 | 53.7 | 95 | 5 | 7.7 | 1.4 | – | – | – | –
O=C1/C(=C/c2ccccc2)C[C@@]2(O)[C@H]3Cc4ccc(O)c5c4[C@@]2(CCN3CC2CC2)[C@H]1O5 | – | – | – | – | – | 18 | – | – | 2.7 | – | – | – | – | – | –
Cc1[nH]c2c(c1Cc1ccccc1)C[C@@]1(O)C3Cc4ccc(O)c5c4C1(CCN3CC1CC1)[C@H]2O5 (stereo not given in full) | 1.3 | 41 nM | 2.1 nM | 0.35 nM | 28 nM | 50 | 117 | 80 | 50 | 50 | 1.3 | – | – | – | –
Oc1ccc2c3c1O[C@H]1c4[nH]c5ccccc5c4C[C@@]4(O)[C@@H](C2)N(CC2CC2)CC[C@]314 [NALTRINDOLE] | – | 355 nM | – | 0.04 nM | 6.1 nM | – | – | – | – | – | – | – | – | – | –
Oc1ccc2c3c1O[C@H]1c4[nH]c(-c5ccccc5)c(-c5ccccc5)c4C[C@@]4(O)C(C2)N(CC2CC2)CCC314 (stereo not given in full) | – | – | – | – | – | 1 | – | – | 1 | 1.4 | – | – | – | 1.2 | 1.1
Oc1ccc2c3c1O[C@H]1c4[nH]ccc4C[C@@]4(O)C(C2)N(CC2CC2)CCC314 (stereo not given in full) | – | – | 3.2 nM | – | – | 0.17 | – | – | 0.03 | – | – | 3.2 nM | 0.65 nM | – | –
Cc1[nH]c2c(c1-c1ccccc1)C[C@@]1(O)C3Cc4ccc(O)c5c4C1(CCN3CC1CC1)[C@H]2O5 (stereo not given in full) | 0.9 | – | – | – | – | 1.6 | – | – | 1.6 | 1.6 | 0.98 | – | – | – | –
